# Bioassay records (PubChem BioAssay)
# E-sel inducer: E-selectin induction on HUVECs. HUVEC E-selectin immunofluorescence imaging; normalized: neutral wells 0, TNF-alpha wells 100. hit rate 0.37% among 260,000. activation, % at 7.58 µM;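 active means mean E-selectin-positive cell signal at least 10% of the positive control, reached in at least 60% of replicates, without over 20% cell loss; inconclusive means no rule given, readout overlaps actives, possibly toxicity-flagged; inactive means the rest, including those meeting only one limit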
#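 Material: HUVEC primary endothelial cells; Amount: 3,000 cells per well; Dosing: single concentration; Medium: EGM-2 growth medium on 0.1% gelatin-coated wells; Read-out basis: percent E-selectin-positive cells; Signal: immunofluorescence imaging; Control set: TNF-alpha, DMSO.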
# CFTR F508del cor: CFTR F508del correction in bronchial cells | hit rate 0.36% among 350,000 | AID 720511 | activity (quench increase), % at 7.58 µM | CFBE cells, YFP halide quenching; stimulated with forskolin plus potentiator P3; % fluorescence drop versus neutral controls;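 active means mean added fluorescence quench of at least 8% versus neutral control, with both replicates also reaching 8%; inconclusive means only one of the mean or replicate conditions met; inactive means mean below 8% and not both replicates reaching 8%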;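 further: cells transiently co-express mutant CFTR-F508del with the halide-sensitive YFP; corrector assay measuring rescue of mutant channel to the surface after 24 h compound exposure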
# DENV2 CPE: protects cells from dengue virus 2 cytopathic effect. hit rate 1.7% among 350,000. CPE inhibition, % at 9.99 µM. DENV2-infected cells, cytopathic effect rescue, plate reader; in the data active means CPE inhibition above about 20%, passing the limit was not always enough; inconclusive means no clear call, values can overlap the other calls; tested in BHK-21 cells;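 further: 0% = median of neutral control wells and 100% = median of positive control wells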
# INS-1E GSIS act: GLuc luminescence reporter in INS-1E cells, primary screen for activators of glucose-dependent secretion of insulin; INS-1E GLuc reporter insulin secretion, 2-3 h; hit rate 0.61% among 370,000; activation, % at 16.6 µM;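 active means lowest replicate activation of at least 40%, so every replicate reaches that level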;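 further: 0% = median of neutral control wells and 100% = median of IBMX positive control wells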
# miR-122 sensor: blocks miR-122 activity in Huh7 sensor cells; AID 602342; activation (reporter increase), % at 12.5 µM; Huh7 miR-122 Renilla luciferase sensor, 48 h; neutral wells = 0, positive control = 100; hit rate 0.3% among 340,000;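 active means mean replicate activation score at least 90 and every replicate individually at or above 90; inconclusive means only one of the two criteria met; inactive means neither criterion met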;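 further: higher luciferase means less miR-122 activity so hits act as miR-122 inhibitors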
# ERAP1 inh: inhibitors of human ERAP1 aminopeptidase | Q9NZ08 | recombinant ERAP1, Leu-AMC fluorescence, 60 min | inhibition, % at 10.7 µM | hit rate 0.15% among 340,000;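 active means mean replicate inhibition of at least 30%, or all replicates individually reaching that 30% level; inactive means mean below 30% and not every replicate reaching it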;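 further: 0% = neutral control wells and 100% = L-leucinethiol positive control wells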
# Target sequence (Q9NZ08 whole entry, looked up): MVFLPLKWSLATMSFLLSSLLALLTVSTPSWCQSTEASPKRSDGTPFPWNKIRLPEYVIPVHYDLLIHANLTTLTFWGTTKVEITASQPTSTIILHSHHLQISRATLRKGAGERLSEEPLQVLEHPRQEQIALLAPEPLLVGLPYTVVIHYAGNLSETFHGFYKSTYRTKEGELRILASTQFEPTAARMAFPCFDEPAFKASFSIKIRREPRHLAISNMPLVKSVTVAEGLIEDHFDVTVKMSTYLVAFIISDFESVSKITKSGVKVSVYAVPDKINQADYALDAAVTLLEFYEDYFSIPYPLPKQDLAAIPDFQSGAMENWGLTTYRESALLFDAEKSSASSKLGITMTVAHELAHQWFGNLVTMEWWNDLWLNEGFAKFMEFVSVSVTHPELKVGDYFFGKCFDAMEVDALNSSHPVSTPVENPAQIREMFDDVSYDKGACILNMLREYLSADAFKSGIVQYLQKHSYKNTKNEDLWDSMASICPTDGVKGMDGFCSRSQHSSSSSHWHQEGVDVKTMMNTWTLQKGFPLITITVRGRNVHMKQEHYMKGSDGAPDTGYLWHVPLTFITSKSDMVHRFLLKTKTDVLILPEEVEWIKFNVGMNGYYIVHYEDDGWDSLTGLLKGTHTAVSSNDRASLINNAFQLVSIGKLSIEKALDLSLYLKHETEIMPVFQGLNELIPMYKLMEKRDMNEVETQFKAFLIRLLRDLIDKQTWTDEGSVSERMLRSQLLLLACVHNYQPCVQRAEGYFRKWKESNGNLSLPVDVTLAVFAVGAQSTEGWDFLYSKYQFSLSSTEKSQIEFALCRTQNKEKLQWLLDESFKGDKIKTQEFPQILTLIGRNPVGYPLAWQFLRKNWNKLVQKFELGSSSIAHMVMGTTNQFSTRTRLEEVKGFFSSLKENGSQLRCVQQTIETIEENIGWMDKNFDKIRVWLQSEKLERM
# * = called active by the depositor; ? = inconclusive; · = not tested or not shown; ! = not active in a repeat; [ ] = remark or other dose. Shown are actives, neighbours in structure and some others; about 2.6% of the full set was active somewhere.
SMILES,E-sel inducer,CFTR F508del cor,DENV2 CPE,INS-1E GSIS act,miR-122 sensor,ERAP1 inh
CN(C)CCCNC(=O)C[C@H]1C=C[C@H](NC(=O)c2ccccc2F)[C@@H](CO)O1,0,0,4,18,·,7
CNC[C@H]1Oc2ccc(NC(C)=O)cc2C(=O)N(C)C[C@@H]1C,·,·,·,14,·,·
C[C@H]1CN([C@@H](C)CO)S(=O)(=O)c2ccc(C#CC3CC3)cc2O[C@H]1CN(C)CC1CCOCC1,0,2,-1,8,7[16.7 µM],2
COC(=O)c1sc2nc(SCC(=O)N(C)c3ccccc3)n(N)c(=O)c2c1C,154*,4,0,-6,1,9
C[C@H]1CCCCO[C@H](CN(C)Cc2ccc(C(F)(F)F)cc2)[C@@H](C)CN([C@@H](C)CO)C(=O)c2cc(NC(=O)c3ccncc3)ccc2O1,1,4,0,-19,9[16.7 µM],-1
COc1ccc(/C=N/Nc2ccc(C(F)(F)F)cc2[N+](=O)[O-])cc1,·,·,·,45*,·,·
COc1cccc(S(=O)(=O)N2C[C@@H](O)COC[C@H]3O[C@H](CC(=O)N4CCN(C)CC4)CC[C@@H]32)c1,0,3,20*,4,7[16.7 µM],6
COCC(=O)N1[C@H](CO)[C@@H]2c3ccccc3N(C(=O)c3ccncc3)C[C@@H]21,0,-1,8,25,4[16.7 µM],-3
COc1ccc2c3c(n(C)c2c1)[C@@H](CO)N(CC1CC1)CC31CCN(C(=O)c2ccc(F)cc2)CC1,0,4,15,-8,·,-2
COc1ccc(C#Cc2cnc3c(c2)C(=O)N([C@H](C)CO)C[C@H](C)[C@H](CN(C)C)O3)cc1,1,-5,2,8,-4[16.7 µM],-1
Cc1noc(C)c1S(=O)(=O)Nc1ccc2c(c1)CC(=O)N([C@H](C)CO)C[C@H](C)[C@H](CN(C)Cc1ccc3c(c1)OCO3)O2,·,-3,51*,-5,1[16.7 µM],0
Cc1ccccc1S(=O)(=O)N1CC[C@@H]2[C@H]1c1cc(-c3ccccc3F)ccc1N[C@@H]2CO,-1,3,-13,7,45[16.7 µM],-3
Cc1noc(C)c1NC(=O)N(C)C[C@H]1Oc2ccc(NC(=O)Nc3cccc4ccccc34)cc2C(=O)N([C@H](C)CO)C[C@H]1C,1,1,7,-6,10[16.7 µM],-2
O=c1[nH]c(=O)n(C2OC(CO)C(O)C(O)C2O)cc1F (stereo not drawn),·,-3,68*,·,·,2
CC(=O)NCc1ccc(C(=O)COC(=O)COc2ccc(Cl)c(C)c2)s1,0,-1,65*,3,1,1
COc1ccc(C[C@@H]2CCn3cc(nn3)COC[C@H](Cc3ccccc3)NC2=O)cc1,0,·,8,7,·,1
CC(C)(C)[C@H]1C=C(C(=O)N2CCOCC2)O[C@@H](OCc2ccc(CO)cc2)C1,0,2,36*!,5,0,-3
CN(C)C(=O)c1cccc(-c2ccc([C@@H]3[C@@H](CO)N4C(=O)CN(C(=O)CC5CC5)C[C@@H]34)cc2)c1,1,-1,-2,17,·,0
C[C@H](CO)N1C[C@H](C)[C@@H](CN(C)Cc2ccccc2C(F)(F)F)OCc2cnnn2CCCC1=O,0,0,·,-12,4[16.7 µM],·
CCN(CC)C(=O)c1sc(NC(=O)c2ccoc2C)c(C(=O)OC)c1C,·,·,·,·,2,·
Cc1ccc(CNC(=O)CSc2ccc(-c3cccs3)nn2)cc1,·,1,20*,-1,-6,1
Cc1ccc(-c2nn3c(C)nnc3c3ccccc23)cc1S(=O)(=O)NCCN1CCOCC1,·,·,·,3,198*,·
OC[C@@H]1[C@@H](c2ccc(-c3cccc(F)c3)cc2)[C@@H]2CN(CCC(F)(F)F)CCCCN12,0,2,0,-8,7[16.7 µM],-2
COCC(=O)Nc1ccc2c(c1)C(=O)N(C)C[C@@H](OC)[C@@H](C)CN(C(=O)Cc1cccnc1)[C@@H](C)CO2,0,-1,-1,14,·,1
CO[C@H]1CN(C)C(=O)c2cc(NC(=O)Nc3ccccc3F)ccc2OC[C@H](C)N(C(C)=O)C[C@H]1C,1,2,21*,-15,·,-2
SMILES,E-sel inducer,CFTR F508del cor,DENV2 CPE,INS-1E GSIS act,miR-122 sensor,ERAP1 inh
COc1ccc(S(=O)(=O)Nc2cccc3c2O[C@H](CN(C)C(=O)Nc2c(C)noc2C)[C@H](C)CN([C@H](C)CO)C3=O)cc1,96*,-2,-1,-1,1[16.7 µM],7
Cc1ccccc1-c1ccc(C2[C@@H]3CN(C(=O)C4CCC4)C[C@H]2N3)cc1 (stereo partly drawn),·,·,·,8,·,·
COc1ccc(-c2sc3ccc(OC)cc3c2C#Cc2cncn2C)cc1,1,1,-7,13,33,-2
CN(C[C@@H]1[C@@H](c2ccccc2)[C@H](CO)N1C(=O)C1CC1)C(=O)c1ccccn1,0,1,54*,4,0[16.7 µM],·
CN1/C(=C/C=C(C#N)C#N)C(C)(C)c2ccccc21,7,-16,3,11,-2,-1
CO[C@H]1CN(C)C(=O)c2cc(NS(=O)(=O)c3ccc(Cl)cc3)ccc2OC[C@H](C)NC[C@H]1C,0,1,9,10,9[16.7 µM],-3
O=C(CS)NCCCCCCNC(=O)[C@H]1C[C@H]2C(=O)NCC(=O)N2[C@H]1c1cccc(OCCO)c1,·,-1,7,·,·,-1
COc1ccc(CN2CCC(=O)N([C@H](CO)c3ccccc3)CC2)cc1,0,1,26*,14,1,-1
C[C@@H]1CN([C@@H](C)CO)C(=O)Cc2cc(NC(=O)Nc3ccc4c(c3)OCO4)ccc2O[C@H]1CN(C)C,384*,0,10,-6,2[16.7 µM],-3
COc1ccc(S(=O)(=O)N(CC(C)C)CC(C)C)c2cccnc12,0,1,57*,-19,8,2
